Shown are actives, neighbours in structure and some others; about 2.9% of the full set was active somewhere.
OX1R antag-1 = OX1R (HCRTR1) antagonists, primary screen, fluorescence, CHO/OX1R cells, Fluo-8 calcium, orexin A; Orexin/Hypocretin receptor type 1 (Homo sapiens), O43613; 0.43% of 330,000 active; inhibition, % at 5 µM; AID 434989, 2010; Fluo-8 calcium fluorescence;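 active means inhibition above its plate's threshold, mean inhibition of all tested compounds on the plate plus 3 SD, cut at about 37% in these data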;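 further: 0% = orexin A challenge wells and 100% = SB-334867-A antagonist wells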
Target sequence (O43613 whole entry, looked up): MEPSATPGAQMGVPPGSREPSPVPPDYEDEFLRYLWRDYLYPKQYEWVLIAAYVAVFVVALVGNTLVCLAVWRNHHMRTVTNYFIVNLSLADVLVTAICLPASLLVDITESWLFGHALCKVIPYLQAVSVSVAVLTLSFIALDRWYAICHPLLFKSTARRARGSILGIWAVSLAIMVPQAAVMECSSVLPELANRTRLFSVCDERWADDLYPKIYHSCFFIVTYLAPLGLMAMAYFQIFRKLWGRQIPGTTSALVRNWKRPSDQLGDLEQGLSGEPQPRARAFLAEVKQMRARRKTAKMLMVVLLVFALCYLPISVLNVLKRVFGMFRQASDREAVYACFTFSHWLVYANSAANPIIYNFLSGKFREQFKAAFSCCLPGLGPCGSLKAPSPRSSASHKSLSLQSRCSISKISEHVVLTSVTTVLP
OX1R antag-2 = antagonists of human orexin 1 receptor (OX1R) | OX1R-expressing cells, FRET antagonist read-out | inhibition, % at 6.6 µM | 1.8% of 330,000 active | AID 485270, 2010; in the data active means inhibition mostly above about 38%, no sharp cut-off; inactive means mostly below about 40%;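 further: 0% = agonist challenge alone and 100% = reference antagonist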
CHO parental Ca = ATP-evoked calcium signal inhibitors, parental CHO, primary screen, counter-screen for OX1R antagonist project, cell-based, fluorescence, Fluo-8 calcium dye; 0.63% of 330,000 active; parental CHO-K1, ATP-induced calcium, Fluo-8 fluorescence; AID 463079, 2010; inhibition, % at 5.6 µM;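 active means inhibition above that plate's mean sample inhibition plus 3 SD, cut at about 26% in these data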;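 further: 0% = ATP-challenged DMSO wells and 100% = DMSO wells without ATP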
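Test system: untransfected parental CHO cell line. Compound: one dose, 5.6 µM nominal. Detection: intracellular calcium via Fluo-8 no-wash fluorescent dye. Measure: % inhibition. Benchmarks: ATP-challenged DMSO wells low, unchallenged DMSO wells high.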
CHO-K1 Ca antag = nonselective inhibitor or artifact in parental CHO-K1 cells; ATP-induced calcium, Fluo-8 fluorescence; inhibition, % at 3 µM; 0.6% of 360,000 active;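 active means inhibition above a per-plate cutoff, the plate's mean sample inhibition plus 3 SD, cut at about 24% in these data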;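 further: 0% = DMSO plus EC80 ATP and 100% = DMSO alone without ATP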
CHO-K1 Ca PAM = nonselective calcium activators in parental CHO-K1 cells, primary screen, counter-screen for M1 PAM project, cell-based, Fluo-8 calcium fluorescence, full deck, 1536-well; ATP EC20; 0% at ATP EC20, 100% at ATP max; activation, % at 3 µM; 0.02% of 360,000 active;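 active means activation above the run cutoff, the mean activation of all test compounds plus 3 SD, cut at about 40% in these data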;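 further: peak over basal fluorescence ratio in a 140 s read after ATP addition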
M1 ag parental = counter-screen for M1 agonists: effect in parental CHO-K1 cells; activation, % at 3 µM; Fluo-8 calcium fluorescence; scaled to maximal ATP response, vehicle zero; 0.48% of 360,000 active; AID 602248, 2012; in the data active means activation above about 15%;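 further: untransfected CHO-K1 host cells lacking M1 receptor as counterscreen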
An asterisk follows results filed as active; / = no result shown.

SMILES	OX1R antag-1	OX1R antag-2	CHO parental Ca	CHO-K1 Ca antag	CHO-K1 Ca PAM	M1 ag parental
Nc1nc(Cl)cc(N2CCC(c3cc(-c4ccc(Cl)cc4)n[nH]3)CC2)n1	54*	19	34*	-1	0	21*
CC(C)[C@H](NC(=O)c1ccc([N+](=O)[O-])cc1Cl)C(=O)N1CCN(C/C=C/c2ccccc2)CC1	-47	16	-4	-25	16	0
O=C(CNCc1cccnc1)Nc1cc(C(F)(F)F)ccc1N1CCOCC1	-22	4	-4	-9	17	1
CCOc1ccc(NC(=O)Nc2ccc3nsnc3c2)cc1	1	18	2	16	-3	15
CCOc1ccc(C(=O)N(CC(=O)Nc2cccc(C)c2C)CC2CCCO2)cc1OC (stereo not drawn)	-24	4	-20	-14	9	0
CCC(CC)NC(=O)CON=C1c2ccccc2-c2ccccc21	-13	51*	-21	18	-8	0
Cc1ccc(Cl)cc1N1CCN(C(=O)c2cc3c(=O)[nH]c4ccccc4c3n2C)CC1	40	17	45*	-15	18	6
COc1ccccc1Nc1cc2cc(Br)ccc2c(=O)[nH]1	2	46	-18	5	-2	1
CC1(C(=O)OCC(=O)NC(=O)NCc2ccccc2)CC1(Cl)Cl (stereo not drawn)	-15	12	-20	-10	19	15*
CC(OC(=O)c1nn(C)c(=O)c2ccccc12)C(=O)NC1CCCCC1C (stereo not drawn)	-11	25	-4	-7	4	1
O=C(CS(=O)(=O)c1ccccc1)Nc1ncc([N+](=O)[O-])s1	-5	27	3	-16	10	2
O=C(c1cccc(S(=O)(=O)N2CCN(c3ccc(F)cc3)CC2)c1)N1CCCC(C(F)(F)F)C1 (stereo not drawn)	-4	20	37*	15	-26	9
CCCn1c(SCC(=O)Nc2ccc(Cl)cc2F)nc(O)cc1=O	-7	3	3	2	8	9
CCOc1cc(N2CCOCC2)c(OCC)cc1NC(=O)COc1ncnc2ccccc12	-13	2	-18	-1	16	2
Cn1c(CCN2CCCCC2)nc2cc(NC(=O)COc3ccc(Cl)cc3)ccc21	-37	7	-25	-6	17	0
O=C(N/N=C/C(Br)=C\c1ccccc1)c1cccs1	-7	40*	-10	-12	14	1
Cc1cccc(-c2cc3nc(C)cc(N4CC(C)CC(C)C4)n3n2)c1 (stereo not drawn)	-28	-12	-32	-13	21	0
O=C(CCCN1C(=O)/C(=C/c2cccs2)SC1=S)Nc1ccccc1O	0	61*	14	-14	9	3
C=CCC1(CC=C)CCCN1C(=O)c1cc(COc2ccc(C)nc2)on1	7	20	52*	49*	-28	16*
COc1ccccc1Nc1nc(C2(C)CCC(=O)O2)cs1 (stereo not drawn)	-22	4	-21	-15	12	-1
COc1ccccc1C(=O)NC(=O)CSc1nnc(C)s1	6	4	0	55*	-4	0
O=C(O)C1=CC[C@@H](c2ccc(Cl)cc2)N(S(=O)(=O)c2ccc(Cl)cc2)[C@H]1c1cccc(Cl)c1	37	85*	78*	-13	1	-1
CCC(=O)N1CCc2cc(S(=O)(=O)CCC(=O)Nc3ccc(F)c(F)c3)ccc21	-14	27	-16	35*	-8	0
COCCNC(=O)c1cnn2c(C(F)F)cc(-c3ccc(C)cc3)nc12	-35	14	-18	-4	-5	0
CCOC(=O)c1ccc(NC2=CC(=O)C(=O)c3ccccc32)cc1	-30	28	-12	-1	20	0
SMILES	OX1R antag-1	OX1R antag-2	CHO parental Ca	CHO-K1 Ca antag	CHO-K1 Ca PAM	M1 ag parental
O=C1C(=O)c2ccccc2C(O)=C1c1ccccc1F	-9	46*	-8	5	-15	0
CCOC1=C2CN(S(=O)(=O)c3ccc(C)cc3)[C@@H](c3ccccc3)C[C@H]2[C@H]2C(=O)N(c3ccccc3)C(=O)[C@H]2C1	/	/	/	28*	5	3
CCOC(=O)c1c(-c2ccccc2)csc1NC(=O)CSc1nc(C)cc(C)n1	-4	36	37*	4	-2	1
Nc1nc(COC(=O)C2CC(=O)N(CCc3ccccc3)C2)nc(Nc2ccccc2)n1 (stereo not drawn)	-14	-3	-16	-10	12	2
CC(=NNc1ccc2ccccc2n1)c1ccccc1O	/	/	/	-6	8	0
O=c1ccc(-c2ccccc2)nn1Cc1ccc(Cl)cc1	-15	13	1	16	6	4
CCOC(=O)N1CCC(NC(=O)C2CCCN(Cc3nc(-c4ccc(CC)cc4)oc3C)C2)CC1 (stereo not drawn)	-17	16	-18	24*	1	7
CN1OC[C@@H]2CN(C(=O)CCc3ccccc3)[C@H](c3ccc(N4CCCCC4)cc3)C[C@@H]21	/	/	/	17	-4	0
O=[N+]([O-])c1ccc(NC(=S)NCc2ccc(F)cc2)cc1	-22	27	74*	24*	-15	15
COc1ccc2oc(=O)c(C(=O)NCCc3ccc(OC)c(OC)c3)cc2c1	-24	8	-30	-6	14	1
Clc1cccc(Cc2c(C3CCCCC3)nc3ccc(Br)cn23)c1	/	/	/	1	-14	0
COc1ccc(N/N=C(\C#N)C(N)=O)cc1	-6	12	-12	-10	28	2
COc1ccc(OC)c(NC(=O)CN(Cc2ccc(F)cc2)C2CCCCC2)c1	-1	46	45*	-6	0	3
COc1ccc(-c2cn3cccc(C)c3n2)cc1Br	-24	74*	-14	-9	14	0
Cc1ccc(C2C3=C(CC(C)(C)CC3=O)Nc3n[nH]c(C)c32)cc1 (stereo not drawn)	-31	21	-28	25*	-5	0
O=C1NC[C@@H](CCCCN2C[C@H](Cc3ccccc3)N(CC3CCCCC3)C(=O)C2=O)N(Cc2ccccc2)C1=O	/	/	/	-5	-10	17*
CCCn1c(=S)[nH]c2cc(C(=O)N3CCN(c4ccc(F)cc4)CC3)ccc2c1=O	/	/	/	-5	12	1
CC(C)(C)c1ccc(C(=O)NNC(=O)c2ccncc2)cc1	-1	3	3	2	0	1
CCOC(=O)c1cnc2c([N+](=O)[O-])cnn2c1C	0	21	-2	-2	-10	0
CC(C)/C=C1\CC/C(=C\c2ccc(N(C)C)cc2)C1=O	66*	11	53*	29*	6	29*
CN=C1S/C(=C\c2ccc(SC)cc2)C(=O)N1C	-6	4	-6	-13	9	2
COc1ccc(CCNc2ncnc3[nH]ncc23)cc1OC	-8	33	14	-7	19	4

Assay outcomes as filed in PubChem BioAssay.
